Active and inactive are the calls of the source. The calls are words filed in the database; no cut-off is given here.
Assays:
[1] = tested on: Leishmania donovani; assay: Antileishmanial activity against DsRed2 expressing Leishmania donovani promastigote assessed as parasite death after 48 hrs by flow cytometry; format: functional, organism-based
[2] = tested on: Leishmania donovani; assay: Antileishmanial activity against DsRed2 expressing Leishmania donovani amastigotes assessed as parasite death after 72 hrs by flow cytometry
[3] = tested on: Macrophage; assay: Inhibition of IL6 production in DsRed2-Leishmania donovani promastigote infected in C57BL/6 mouse macrophages after 72 hrs by ELISA; format: functional, cell-based
Summary of the method: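 C57BL/6 bone marrow-derived macrophages (3.5×10^6 cells/well, quadruplicates) were infected with DsRed2-L. donovani promastigotes at 1:10 and treated for 72 h at 37 °C. Supernatant IL-6 was measured by ELISA and reported in pg/mL as mean ± SE.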

[4] = Selectivity index, ratio of CC50 for BALB/c mouse peritoneal macrophages to IC50 for DsRed2-Leishmania donovani amastigotes; format: functional
[5] = Induction of NO production in C57BL/6 mouse macrophages after 72 hrs by Griess assay; conditions: macrophage
[6] = Cytotoxicity against BALB/c mouse peritoneal macrophages after 48 hrs by MTT assay; format: cell-based; conditions: peritoneal macrophage cell
Summary of the method: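 BALB/c peritoneal macrophages were seeded at 1×10^5 cells/well and exposed to 0.2 to 600 μM compound for 48 h at 37 °C under 5% CO2. Viability was read by MTT cleavage, with formazan extracted in 10% SDS for 18 h at 24 °C and absorbance read at 570 nm.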

| Compound | IC50 [1] | IC50 [2] | inhibition [3] | Ratio CC50/IC50 [4] | Activity [5] | CC50 [6] | IC50 ([1]; read-out: IC50) |
| --- | --- | --- | --- | --- | --- | --- | --- |
| C=CCc1ccc(Oc2cc([C@H](O)C=C)cc(OC)c2O)c(OC)c1 | Not Active | 102 µM | Active | >2.9 | Non-toxic | > 292 µM |  |
| SODIUM ANTIMONY GLUCONATE |  |  |  |  |  | 53.4 µM | 307 µM |

Reference: ChEMBL document CHEMBL3576766, “Immunomodulatory and Antileishmanial Activity of Phenylpropanoid Dimers Isolated from Nectandra leucantha” (J Nat Prod, 2015)
